From ChEMBL document CHEMBL4265911, “The synthesis and kinetic evaluation of aryl α-aminophosphonates as novel inhibitors of T. cruzi trans-sialidase” (Eur J Med Chem, 2018) come the findings set out here.

Series [1] addresses T1, Trans-sialidase (Trypanosoma cruzi, UniProt Q26964).
T1 sequence (Q26964 whole entry): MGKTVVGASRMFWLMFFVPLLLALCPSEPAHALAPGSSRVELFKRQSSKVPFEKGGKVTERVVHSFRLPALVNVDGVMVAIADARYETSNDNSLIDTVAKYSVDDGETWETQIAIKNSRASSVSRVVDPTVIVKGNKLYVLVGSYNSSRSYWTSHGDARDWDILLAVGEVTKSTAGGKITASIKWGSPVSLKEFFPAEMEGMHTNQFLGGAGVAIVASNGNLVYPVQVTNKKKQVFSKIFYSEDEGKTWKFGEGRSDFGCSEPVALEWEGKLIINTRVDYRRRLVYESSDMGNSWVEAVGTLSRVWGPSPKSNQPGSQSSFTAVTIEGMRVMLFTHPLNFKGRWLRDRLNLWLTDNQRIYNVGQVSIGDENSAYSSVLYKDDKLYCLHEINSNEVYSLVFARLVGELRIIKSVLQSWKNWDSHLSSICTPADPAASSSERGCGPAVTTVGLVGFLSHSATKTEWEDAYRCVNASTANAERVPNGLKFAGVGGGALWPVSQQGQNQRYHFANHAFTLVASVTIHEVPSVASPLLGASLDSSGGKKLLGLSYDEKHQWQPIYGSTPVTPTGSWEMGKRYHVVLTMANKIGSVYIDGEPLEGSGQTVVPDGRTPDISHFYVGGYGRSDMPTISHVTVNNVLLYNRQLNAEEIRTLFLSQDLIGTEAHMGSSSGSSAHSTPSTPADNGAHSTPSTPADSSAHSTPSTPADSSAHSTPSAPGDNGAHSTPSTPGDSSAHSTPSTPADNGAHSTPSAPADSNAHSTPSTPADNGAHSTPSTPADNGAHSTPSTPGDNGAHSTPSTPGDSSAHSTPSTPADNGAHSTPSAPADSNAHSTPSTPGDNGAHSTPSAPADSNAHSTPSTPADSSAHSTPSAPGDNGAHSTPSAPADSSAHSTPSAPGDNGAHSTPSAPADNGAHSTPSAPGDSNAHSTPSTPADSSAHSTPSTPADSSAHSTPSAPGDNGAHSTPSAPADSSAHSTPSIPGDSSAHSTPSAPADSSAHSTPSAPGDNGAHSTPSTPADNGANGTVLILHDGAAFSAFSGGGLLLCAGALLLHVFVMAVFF
Put plainly: Inhibition of recombinant HisA-tagged Trypanosoma cruzi trans-sialidase expressed in Escherichia coli BL21 (DE3) using MuNANA as substrate pretreated for 10 mins followed by substrate addition by fluorescence assay. In short, it runs like this:
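Continuous fluorometric hydrolysis assay at 35°C in 20mM Tris-HCl, 50mM NaCl, pH 7.5, 0.01% Triton X100. TcTS (50 µg/mL) was preincubated 10 min with at least seven inhibitor levels (1 µM–15 mM), then MuNANA (200 µM) was added. 4-Methylumbelliferone was read at ex 360/em 460 nm, with rate taken as the linear-region slope. IC50 was set at 50% activity loss versus the no-inhibitor control; n=3 independent experiments.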

For series [2], the target named is T1, Trans-sialidase. The series can be described thus: Inhibition of Trypanosoma cruzi trans-sialidase. The method, boiled down:
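TcTS, point-mutated to aid crystallisation and expressed in E. coli BL21(DE3), at 50 µg/mL; pre-incubated 10 min at 35°C with ≥7 inhibitor levels (1 µM–15 mM). MuNANA (200 µM) then added. Buffer: 20 mM Tris-HCl, 50 mM NaCl, pH 7.5, 0.01% Triton X100. Continuous fluorescence (ex 360/em 460 nm), slope RFU/min. IC50 versus no-inhibitor control; n=3 independent experiments.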

The target of series [3] is T1, Trans-sialidase. Put plainly: Inhibition of recombinant Trypanosoma cruzi trans-sialidase expressed in Escherichia coli BL21 (DE3) using MuNANA as substrate after 10 mins in presence of [D-glucose-1-14C]lactose by liquid scintillation counting method.
In series [4] the target is T1, Trans-sialidase. Put plainly: Non-competitive inhibition of recombinant HisA-tagged Trypanosoma cruzi trans-sialidase expressed in Escherichia coli BL21 (DE3) using varying levels of MuNANA as substrate by Lineweaver-burk plot analysis. The method, boiled down:
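TcTS residual hydrolytic activity was measured with MuNANA at 0–400 µM across several set inhibitor concentrations, using the fluorometric method at 35°C and pH 7.5. Km/Vmax came from nonlinear fitting. Ki was fitted with competitive, non-competitive, uncompetitive and mixed models, and the best-fitting model was assigned as the mode. Lineweaver-Burk double-reciprocal plots were made at each inhibitor level.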

Series [5] can be described thus: Solubility of the compound in pH 7.5 Tris-HCl buffer at >7.5 mM. The series is classed as physicochemical.
The next series concerns the target Sialidase A (Streptococcus pneumoniae, UniProt P62575). Put plainly: Inhibition of Streptococcus pneumoniae neuraminidase A using MuNANA as substrate pretreated for 10 mins followed by substrate addition by fluorescence assay.
The target in another series is T2, Sialidase (Clostridium perfringens, UniProt P10481).
T2 sequence (P10481 whole entry): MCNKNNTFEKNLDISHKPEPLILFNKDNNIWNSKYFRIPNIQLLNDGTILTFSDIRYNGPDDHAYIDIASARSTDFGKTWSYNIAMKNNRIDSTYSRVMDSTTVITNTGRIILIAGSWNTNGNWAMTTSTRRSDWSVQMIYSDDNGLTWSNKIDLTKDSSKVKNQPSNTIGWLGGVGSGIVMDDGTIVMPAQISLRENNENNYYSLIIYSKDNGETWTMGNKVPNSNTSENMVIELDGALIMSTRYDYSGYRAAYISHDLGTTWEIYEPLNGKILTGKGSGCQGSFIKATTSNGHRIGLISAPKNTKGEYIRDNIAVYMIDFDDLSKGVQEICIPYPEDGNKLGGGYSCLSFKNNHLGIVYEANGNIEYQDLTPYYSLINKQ
Put plainly: Inhibition of Clostridium perfringens neuraminidase using MuNANA as substrate pretreated for 10 mins followed by substrate addition by fluorescence assay.

Series [6] in a line: Selectivity ratio of IC50 for Streptococcus pneumoniae neuraminidase A to IC50 for recombinant HisA-tagged Trypanosoma cruzi trans-sialidase expressed in Escherichia coli BL21 (DE3).
The nature of series [7]: Selectivity ratio of IC50 for Clostridium perfringens neuraminidase to IC50 for recombinant HisA-tagged Trypanosoma cruzi trans-sialidase expressed in Escherichia coli BL21 (DE3).
Series [8] has as its target T1, Trans-sialidase. Put plainly: Inhibition of Trypanosoma cruzi trans-sialidase using CF3MuSA as substrate by UV/visible spectrophotometric method.
Compound in series [9]: OC[C@@H](O)[C@@H](O[C@@H]1O[C@H](CO)[C@H](O)[C@H](O)[C@H]1O)[C@H](O)[C@@H](O)CO
Put plainly: Inhibition of recombinant HisA-tagged Trypanosoma cruzi trans-sialidase expressed in Escherichia coli BL21 (DE3) using 3-sialyl-lactose as donor measured after 15 mins by HPAEC-PAD.

Chain of Sialidase A (P62575 whole entry): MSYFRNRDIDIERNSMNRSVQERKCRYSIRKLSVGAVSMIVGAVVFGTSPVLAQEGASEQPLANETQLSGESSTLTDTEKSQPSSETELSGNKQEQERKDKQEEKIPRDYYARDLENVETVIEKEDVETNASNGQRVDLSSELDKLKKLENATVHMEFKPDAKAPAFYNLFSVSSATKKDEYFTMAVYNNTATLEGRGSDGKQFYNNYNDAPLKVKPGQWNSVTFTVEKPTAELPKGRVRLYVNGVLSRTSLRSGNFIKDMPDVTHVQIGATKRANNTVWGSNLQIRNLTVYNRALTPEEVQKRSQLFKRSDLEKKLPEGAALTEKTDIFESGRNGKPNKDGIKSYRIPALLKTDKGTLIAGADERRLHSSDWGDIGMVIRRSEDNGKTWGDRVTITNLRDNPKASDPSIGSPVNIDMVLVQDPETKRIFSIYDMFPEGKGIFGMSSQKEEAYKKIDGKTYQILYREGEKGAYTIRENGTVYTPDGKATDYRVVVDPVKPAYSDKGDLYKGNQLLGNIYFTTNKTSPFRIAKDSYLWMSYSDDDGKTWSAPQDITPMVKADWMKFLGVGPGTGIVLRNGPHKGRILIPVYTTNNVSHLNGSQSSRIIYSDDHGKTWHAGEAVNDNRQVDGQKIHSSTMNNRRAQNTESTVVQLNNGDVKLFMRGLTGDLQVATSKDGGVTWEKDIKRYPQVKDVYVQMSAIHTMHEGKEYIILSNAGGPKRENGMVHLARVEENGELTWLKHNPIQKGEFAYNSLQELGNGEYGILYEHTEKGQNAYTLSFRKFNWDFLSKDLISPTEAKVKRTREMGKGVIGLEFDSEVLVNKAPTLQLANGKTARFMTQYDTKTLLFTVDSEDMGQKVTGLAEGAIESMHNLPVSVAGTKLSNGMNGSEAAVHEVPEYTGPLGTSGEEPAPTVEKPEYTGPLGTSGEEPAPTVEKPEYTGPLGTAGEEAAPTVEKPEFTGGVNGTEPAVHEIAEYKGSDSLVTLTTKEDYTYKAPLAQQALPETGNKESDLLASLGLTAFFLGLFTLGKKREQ

The term IC50 denotes the midpoint of a concentration-inhibition curve. For the molecule `O=P(O)(O)C(Nc1cccc2ccccc12)c1cc(C(F)(F)F)cc(C(F)(F)F)c1` (racemic), on Trans-sialidase [1], the IC50 stood at 2350 µM.

In general, Ki refers to a dissociation constant, usually derived from enzyme kinetics or from competition with a known ligand. As to `Cc1ncc(COP(=O)(O)O)c(C=O)c1O` [PYRIDOXAL PHOSPHATE ANHYDROUS], the Ki at Trans-sialidase [2] turned out to be 7300 µM.

As to `CC(=O)N[C@H]1[C@H]([C@H](O)[C@H](O)CO)OC(C(=O)O)=C[C@@H]1O` [NEU5AC2EN], the inhibitory constant (Ki) on Trans-sialidase [3] was 12300 µM.

In the case of `COc1ccc(C(Nc2cccc3ccccc23)P(=O)(O)O)cc1` (racemic), the IC50 at Trans-sialidase [1] was 270 µM.

With `CC(=O)Nc1ccc(C(Nc2cccc3ccccc23)P(=O)(O)O)cc1` (racemic), the IC50 at Trans-sialidase [1] amounted to 230 µM. Also, the inhibition constant Ki on Trans-sialidase [4] amounted to 190 µM.

`O=P(O)(O)C(Nc1ccccc1)c1ccccc1` (racemic): on Trans-sialidase [1], the IC50 is over 7500 µM. In addition, in series [5], the solubility result is reported as “Soluble”.

For `O=[N+]([O-])c1ccc(C(Nc2cccc3ccccc23)P(=O)(O)O)cc1` (racemic), the 50% inhibitory concentration (IC50) on Trans-sialidase [1] stood at 210 µM; at Sialidase A, 1410 µM; at Sialidase, 2390 µM. The Ratio IC50 in [6] and in [7] was 7 to 12 throughout. In addition, the Ki on Trans-sialidase [4] stood at 140 µM.

Turning to `O=P(O)(O)C(Nc1cccc2ccccc12)c1ccc(Cl)cc1` (racemic), the IC50 at Trans-sialidase [1] amounted to 710 µM.

For the molecule `Cc1ccc(S(=O)(=O)Nc2ccc(C(=O)/C=C/c3ccc(O)c(O)c3)cc2)cc1`, on Trans-sialidase [8], half-maximal inhibition (IC50) was put at 0.9 µM.

On to `O=P(O)(O)C(Nc1ccccc1-c1ccccc1)c1ccccc1` (racemic), for which, on Trans-sialidase [1], the concentration for half-maximal inhibition (IC50) was determined as 630 µM.

`O=P(O)(O)C(Nc1cccc2ccccc12)c1ccc(C(F)(F)F)cc1` (racemic): the 50% inhibitory concentration (IC50) at Trans-sialidase [1] came out at 290 µM.

Regarding `O=P(O)(O)C(Nc1cccc2ccccc12)c1ccccc1` (racemic), on Trans-sialidase [1], the 50% inhibitory concentration (IC50) came out at 470 µM. For the same molecule, on Trans-sialidase [4], the inhibition constant (Ki) amounted to 430 µM.

Regarding `O=P(O)(O)C(Nc1cccc(-c2ccccc2)c1)c1ccccc1` (racemic), the IC50 on Trans-sialidase [1] turned out to be 5580 µM.

With `O=P(O)(O)C(Nc1ccc2ccccc2c1)c1ccccc1` (racemic), at Trans-sialidase [1], the half-inhibitory concentration (IC50) was 510 µM.

B1: Trans-sialidase (Trypanosoma cruzi), Q26964 (protein)
chain: MGKTVVGASRMFWLMFFVPLLLALCPSEPAHALAPGSSRVELFKRQSSKVPFEKGGKVTERVVHSFRLPALVNVDGVMVAIADARYETSNDNSLIDTVAKYSVDDGETWETQIAIKNSRASSVSRVVDPTVIVKGNKLYVLVGSYNSSRSYWTSHGDARDWDILLAVGEVTKSTAGGKITASIKWGSPVSLKEFFPAEMEGMHTNQFLGGAGVAIVASNGNLVYPVQVTNKKKQVFSKIFYSEDEGKTWKFGEGRSDFGCSEPVALEWEGKLIINTRVDYRRRLVYESSDMGNSWVEAVGTLSRVWGPSPKSNQPGSQSSFTAVTIEGMRVMLFTHPLNFKGRWLRDRLNLWLTDNQRIYNVGQVSIGDENSAYSSVLYKDDKLYCLHEINSNEVYSLVFARLVGELRIIKSVLQSWKNWDSHLSSICTPADPAASSSERGCGPAVTTVGLVGFLSHSATKTEWEDAYRCVNASTANAERVPNGLKFAGVGGGALWPVSQQGQNQRYHFANHAFTLVASVTIHEVPSVASPLLGASLDSSGGKKLLGLSYDEKHQWQPIYGSTPVTPTGSWEMGKRYHVVLTMANKIGSVYIDGEPLEGSGQTVVPDGRTPDISHFYVGGYGRSDMPTISHVTVNNVLLYNRQLNAEEIRTLFLSQDLIGTEAHMGSSSGSSAHSTPSTPADNGAHSTPSTPADSSAHSTPSTPADSSAHSTPSAPGDNGAHSTPSTPGDSSAHSTPSTPADNGAHSTPSAPADSNAHSTPSTPADNGAHSTPSTPADNGAHSTPSTPGDNGAHSTPSTPGDSSAHSTPSTPADNGAHSTPSAPADSNAHSTPSTPGDNGAHSTPSAPADSNAHSTPSTPADSSAHSTPSAPGDNGAHSTPSAPADSSAHSTPSAPGDNGAHSTPSAPADNGAHSTPSAPGDSNAHSTPSTPADSSAHSTPSTPADSSAHSTPSAPGDNGAHSTPSAPADSSAHSTPSIPGDSSAHSTPSAPADSSAHSTPSAPGDNGAHSTPSTPADNGANGTVLILHDGAAFSAFSGGGLLLCAGALLLHVFVMAVFF
The Km is the substrate concentration at which the rate is half of its maximum. On to B1, for which the Km in [9] was 260 µM.
